ChEMBL document CHEMBL1795212, “Synthesis and in vitro antimalarial activity of tetraoxane-amine/amide conjugates” (Eur J Med Chem, 2011)

What was measured:
Plasmodium falciparum [1] = assay: Antimalarial activity against Plasmodium falciparum W2 assessed as plasmodial LDH activity after 72 hrs; assay type: functional, organism-based; details: Plasmodium falciparum, W2, 72 h; read-out: IC50
Procedure, shortened: (§1)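 P. falciparum D6 (chloroquine-sensitive) and W2 (chloroquine-resistant) clones screened in vitro alongside Vero cytotoxicity, up to a highest concentration of 12.5; IC50 determined.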

[2] = Selectivity index, IC50 for african green monkey Vero cells to IC50 for Plasmodium falciparum W2; assay type: functional
Procedure, shortened: (§2)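 Selectivity index is the cytotoxicity IC50 in Vero cells divided by the antimalarial IC50 against the stated P. falciparum clone (D6 or W2).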

Plasmodium falciparum [3] = assay: Antimalarial activity against Plasmodium falciparum D6 assessed as plasmodial LDH activity after 72 hrs; assay type: functional, organism-based; details: Plasmodium falciparum, D6, 72 h; read-out: IC50; procedure, shortened: as §1
Vero [4] = assay: Cytotoxicity against african green monkey Vero cells at 12.5 uM; assay type: cell-based; details: chlorocebus sabaeus
Procedure, shortened: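 Mammalian kidney Vero cells screened in vitro for cytotoxicity, in parallel with the antimalarial screen, up to a highest concentration of 12.5.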

[5] = Selectivity index, IC50 for african green monkey Vero cells to IC50 for Plasmodium falciparum D6; assay type: functional; procedure, shortened: as §2
Vero [6] = assay: Cytotoxicity against african green monkey Vero cells up to 25 uM; assay type: cell-based; details: chlorocebus sabaeus
Procedure, shortened: (§3)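 Cytotoxicity panel: four cancer lines (SK-MEL, KB, BT-549, SK-OV-3) and two non-cancer lines (Vero, LLC-PK11), tested up to a concentration of 25.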

[7] = Cytotoxicity against pig LLC-PK11 cells up to 25 uM; assay type: cell-based, Sus scrofa; procedure, shortened: as §3
KB = assay: Cytotoxicity against human KB cells up to 25 uM; assay type: cell-based; procedure, shortened: as §3
BT-549 = assay: Cytotoxicity against human BT549 cells up to 25 uM; assay type: cell-based; procedure, shortened: as §3
SK-MEL = assay: Cytotoxicity against human SK-MEL cells up to 25 uM; assay type: cell-based; procedure, shortened: as §3
SK-OV-3 = assay: Cytotoxicity against human SKOV3 cells up to 25 uM; assay type: cell-based; procedure, shortened: as §3

With `Cc1ccc(C2OOC(c3ccc(CNc4ccc(O)cc4)cc3)OO2)cc1` (configuration not stated) the IC50 (Plasmodium falciparum [1]) was 7.11 µM, the “Ratio IC50” value [2] was >1.8 and the IC50 (Plasmodium falciparum [3]) was 6.32 µM. For the same compound, the Activity (Vero [4]) was “Non-toxic” and the “Ratio IC50” value [5] was >1.8.

In the case of `Cc1ccc(C2OOC(c3ccc(/C=N\c4cccnc4)cc3)OO2)cc1` (configuration not stated), the Activity (Vero [6]) is reported as “Non-toxic”, the IC50 (Plasmodium falciparum [1]) is reported as 0.8 µM and the Activity [7] is reported as “Non-toxic”. The “Ratio IC50” value [2] was >16.4, the IC50 (Plasmodium falciparum [3]) was 0.75 µM and the Activity (Vero [4]) was “Non-toxic”. For the same compound, the Activity (KB) was “Non-toxic”, the Activity (BT-549) was “Non-toxic” and the Activity (SK-MEL) was “Non-toxic”. For the same compound, the Activity (SK-OV-3) was “Non-toxic” and the “Ratio IC50” value [5] was >17.6.

In the case of `Cc1ccc(C2OOC(c3ccc(CNc4cccnc4)cc3)OO2)cc1` (configuration not stated), the Activity (Vero [6]) is reported as “Non-toxic”, the IC50 (Plasmodium falciparum [1]) is reported as 0.57 µM and the Activity [7] is reported as “Non-toxic”. For the same compound, the “Ratio IC50” value [2] was >22.7, the IC50 (Plasmodium falciparum [3]) was 0.38 µM and the Activity (Vero [4]) was “Non-toxic”. For the same compound, the Activity (KB) was “Non-toxic”, the Activity (BT-549) was “Non-toxic” and the Activity (SK-MEL) was “Non-toxic”. For the same compound, the Activity (SK-OV-3) was “Non-toxic” and the “Ratio IC50” value [5] was >34.

In the case of `Cc1ccc(C2OOC(c3ccc(CNc4ccc(Br)cc4)cc3)OO2)cc1` (configuration not stated), the IC50 (Plasmodium falciparum [1]) is reported as 4.97 µM, the “Ratio IC50” value [2] is reported as >2.2 and the IC50 (Plasmodium falciparum [3]) is reported as 7.69 µM. The Activity (Vero [4]) was “Non-toxic” and the “Ratio IC50” value [5] was >1.4.

In the case of `COc1ccc(NCc2ccc(C3OOC(c4ccc(C)cc4)OO3)cc2)cc1` (configuration not stated), the IC50 (Plasmodium falciparum [1]) is reported as 10.2 µM, the “Ratio IC50” value [2] is reported as >1.2 and the IC50 (Plasmodium falciparum [3]) is reported as 8.13 µM. For the same compound, the Activity (Vero [4]) was “Non-toxic” and the “Ratio IC50” value [5] was >1.5.

With `COc1cc(NCc2ccc(C3OOC(c4ccc(C)cc4)OO3)cc2)cc(OC)c1` (configuration not stated) the IC50 (Plasmodium falciparum [1]) was 9.2 µM, the “Ratio IC50” value [2] was >1.2 and the IC50 (Plasmodium falciparum [3]) was 6.37 µM. The Activity (Vero [4]) was “Non-toxic” and the “Ratio IC50” value [5] was >1.8.

With `Cc1ccc(C2OOC(c3ccc(CNc4cccc(O)c4)cc3)OO2)cc1` (configuration not stated) the IC50 (Plasmodium falciparum [1]) was 3.95 µM, the “Ratio IC50” value [2] was >3.2 and the IC50 (Plasmodium falciparum [3]) was 3.42 µM. The Activity (Vero [4]) was “Non-toxic” and the “Ratio IC50” value [5] was >3.7.

With `Cc1ccc(C2OOC(c3ccc(CNc4ccc(N)cc4)cc3)OO2)cc1` (configuration not stated) the IC50 (Plasmodium falciparum [1]) was 7.39 µM, the “Ratio IC50” value [2] was >1.7 and the IC50 (Plasmodium falciparum [3]) was 5.28 µM. For the same compound, the Activity (Vero [4]) was “Non-toxic” and the “Ratio IC50” value [5] was >2.4.

With `Cc1ccc(C2OOC(c3ccc(C(=O)O)cc3)OO2)cc1` (configuration not stated) the IC50 (Plasmodium falciparum [1]) was 9.26 µM, the “Ratio IC50” value [2] was >1.7 and the IC50 (Plasmodium falciparum [3]) was 10.6 µM. For the same compound, the Activity (Vero [4]) was “Non-toxic” and the “Ratio IC50” value [5] was >1.5.

For `CCc1ccc(C2OOC(c3ccc(C(=O)NCCO)cc3)OO2)cc1` (configuration not stated), the IC50 (Plasmodium falciparum [1]) was 7.51 µM, the “Ratio IC50” value [2] was >1.8 and the IC50 (Plasmodium falciparum [3]) was 6.67 µM. The Activity (Vero [4]) was “Non-toxic” and the “Ratio IC50” value [5] was >2.

With `CCc1ccc(C2OOC(c3ccc(C(=O)NCCCO)cc3)OO2)cc1` (configuration not stated) the IC50 (Plasmodium falciparum [1]) was 4.82 µM, the “Ratio IC50” value [2] was >2.6 and the IC50 (Plasmodium falciparum [3]) was 4.82 µM. For the same compound, the Activity (Vero [4]) was “Non-toxic” and the “Ratio IC50” value [5] was >2.6.

For `CCc1ccc(C2OOC(c3ccc(C(=O)NCCCCCCO)cc3)OO2)cc1` (configuration not stated), the IC50 (Plasmodium falciparum [1]) was 4.81 µM, the “Ratio IC50” value [2] was >2.4 and the IC50 (Plasmodium falciparum [3]) was 3.36 µM. The Activity (Vero [4]) was “Non-toxic” and the “Ratio IC50” value [5] was >3.4.

For `CCCNC(=O)c1ccc(C2OOC(c3ccc(C)cc3)OO2)cc1` (configuration not stated), the IC50 (Plasmodium falciparum [1]) was 13.9 µM, the “Ratio IC50” value [2] was >1 and the IC50 (Plasmodium falciparum [3]) was 8.73 µM. For the same compound, the Activity (Vero [4]) was “Non-toxic” and the “Ratio IC50” value [5] was >3.4.

With `CCCCNC(=O)c1ccc(C2OOC(c3ccc(CC)cc3)OO2)cc1` (configuration not stated) the IC50 (Plasmodium falciparum [1]) was 6.99 µM, the “Ratio IC50” value [2] was >1.8 and the IC50 (Plasmodium falciparum [3]) was 6.73 µM. For the same compound, the Activity (Vero [4]) was “Non-toxic” and the “Ratio IC50” value [5] was >1.9.

With `Cc1ccc(C2OOC(c3ccc(C(=O)NCCNc4ccnc5cc(Cl)ccc45)cc3)OO2)cc1` (configuration not stated) the IC50 (Plasmodium falciparum [1]) was 1.5 µM, the “Ratio IC50” value [2] was >6.3 and the IC50 (Plasmodium falciparum [3]) was 1.1 µM. For the same compound, the Activity (Vero [4]) was “Non-toxic” and the “Ratio IC50” value [5] was >8.5.

With `Cc1ccc(C2OOC(c3ccc(C(=O)NCCCNc4ccnc5cc(Cl)ccc45)cc3)OO2)cc1` (configuration not stated) the IC50 (Plasmodium falciparum [1]) was 2.11 µM, the “Ratio IC50” value [2] was >4.3 and the IC50 (Plasmodium falciparum [3]) was 1.19 µM. The Activity (Vero [4]) was “Non-toxic” and the “Ratio IC50” value [5] was >7.7.

In the case of `CCc1ccc(C2OOC(c3ccc(C(=O)NCCCNc4ccnc5cc(Cl)ccc45)cc3)OO2)cc1` (configuration not stated), the IC50 (Plasmodium falciparum [1]) is reported as 2.43 µM, the “Ratio IC50” value [2] is reported as >3.7 and the IC50 (Plasmodium falciparum [3]) is reported as 1.08 µM. For the same compound, the Activity (Vero [4]) was “Non-toxic” and the “Ratio IC50” value [5] was >8.2.

For `Cc1ccc(C2OOC(c3ccc(C(=O)NCCc4ccccc4)cc3)OO2)cc1` (configuration not stated), the IC50 (Plasmodium falciparum [1]) was 2.09 µM, the “Ratio IC50” value [2] was >5.6 and the IC50 (Plasmodium falciparum [3]) was 2.71 µM. The Activity (Vero [4]) was “Non-toxic” and the “Ratio IC50” value [5] was >4.3.

For `Cc1ccc(C2OOC(c3ccc(C(=O)N4CCN(c5ccccc5)CC4)cc3)OO2)cc1` (configuration not stated), the IC50 (Plasmodium falciparum [1]) was 7.16 µM, the “Ratio IC50” value [2] was >1.5 and the IC50 (Plasmodium falciparum [3]) was 4.03 µM. For the same compound, the Activity (Vero [4]) was “Non-toxic” and the “Ratio IC50” value [5] was >2.6.

With `Cc1ccc(C2OOC(c3ccc(C(=O)NC4CCCCC4)cc3)OO2)cc1` (configuration not stated) the IC50 (Plasmodium falciparum [1]) was 2.86 µM, the “Ratio IC50” value [2] was >4.3 and the IC50 (Plasmodium falciparum [3]) was 4.43 µM. For the same compound, the Activity (Vero [4]) was “Non-toxic” and the “Ratio IC50” value [5] was >2.8.

With `Cc1ccc(C2OOC(c3ccc(C(=O)NCCCCCCCN)cc3)OO2)cc1` (configuration not stated) the IC50 (Plasmodium falciparum [1]) was 4.66 µM, the “Ratio IC50” value [2] was >2.4 and the IC50 (Plasmodium falciparum [3]) was 5.13 µM. The Activity (Vero [4]) was “Non-toxic” and the “Ratio IC50” value [5] was >2.2.

For `C[C@@H]1CC[C@H]2[C@@H](C)C(=O)O[C@@H]3O[C@@]4(C)CC[C@@H]1[C@]32OO4` [ARTEMISININ], the IC50 (Plasmodium falciparum [1]) was 0.025 µM, the “Ratio IC50” value [2] was >670 and the IC50 (Plasmodium falciparum [3]) was 0.03 µM. The Activity (Vero [4]) was “Non-toxic” and the “Ratio IC50” value [5] was >500.
